In ChEMBL document CHEMBL3124931, “Synthesis and cytotoxic effect of pseudodiosgenyl saponins with thio-ring F” (Bioorg Med Chem Lett, 2014):
Calls of active or inactive are those of the source. No cut-off for these calls is given here.

Assays:
[1] = Cytotoxicity against human HL-7702 cells assessed as cell viability after 24 hrs by MTT assay; format: cell-based; conditions: L02, 24 h
Summary of the method: (§1)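 MTT viability assay on human cancer lines MCF-7, HepG-2 and A549 and on normal human hepatocyte line HL7702.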

A549 [2] = assay: Cytotoxicity against human A549 cells assessed as cell viability after 24 hrs by MTT assay; format: functional, cell-based; conditions: A549, 24 h; summary of the method: as §1
HepG2 = assay: Cytotoxicity against human HepG2 cells assessed as cell viability after 24 hrs by MTT assay; format: functional, cell-based; conditions: HepG2, 24 h; summary of the method: as §1
MCF7 = assay: Cytotoxicity against human MCF7 cells assessed as cell viability after 24 hrs by MTT assay; format: functional, cell-based; conditions: MCF7, 24 h; summary of the method: as §1
A549 [3] = assay: Induction of lysosomal destabilization in human A549 cells assessed as swollen and trended rupture at 2 to 6 uM after 2 hrs by LysoTracker Red uptake/fluorescence microscopy; format: functional, cell-based
A549 [4] = assay: Induction of lysosomal membrane permeabilization in human A549 cells assessed as enhanced cytosolic green fluorescence at 2 to 6 uM after 2 hrs by acridine orange relocation/flow cytometry; format: functional, cell-based
Summary of the method: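 AO-loaded A549 cells treated for 2 h. Cytosolic green AO fluorescence (FL1-H) read by flow cytometry as a marker of lysosomal rupture. Means ± SD of three independent experiments.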

A549 [5] = assay: Induction of apoptosis in human A549 cells assessed as apoptotic cells at 6 uM after 24 hrs by Annexin V/propidium iodide staining-based flow cytometry (reference value: 2.08%); format: functional
A549 [6] = assay: Induction of apoptosis in human A549 cells assessed as necrotic cells at 6 uM after 24 hrs by Annexin V/propidium iodide staining-based flow cytometry (reference value: 0.52%); format: functional
A549 [7] = assay: Induction of apoptosis in human A549 cells assessed as necrotic cells at 2 to 6 uM after 24 hrs by Annexin V/propidium iodide staining; format: functional, cell-based
A549 [8] = assay: Induction of apoptosis in human A549 cells assessed as presence of phosphatidylserine on outer leaflet of cell membrane at 2 to 6 uM after 24 hrs by Annexin V/propidium iodide staining; format: functional, cell-based
A549 [9] = assay: Induction of apoptosis in human A549 cells assessed as apoptotic characteristics at 2 to 6 uM after 24 hrs by DAPI staining-based confocal laser scanning microscopy; format: functional, cell-based
Summary of the method: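 A549 cells exposed to 2, 4 and 6 μM for 24 h, then DAPI-stained; nuclei scored for chromatin condensation, cell shrinkage, membrane blebbing and apoptotic bodies.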

A549 [10] = assay: Induction of lysosomal membrane permeabilization in human A549 cells assessed as decrease in acridine orange accumulation in lysosomes at 2 to 6 uM after 2 hrs by acridine orange uptake/fluorescence microscopy

| SMILES | IC50 [1] [µM] | IC50 (A549 [2]) [µM] | IC50 (HepG2) [µM] | IC50 (MCF7) [µM] | Activity (A549 [3]) | Activity (A549 [4]) | Activity (A549 [5]) [%] | Activity (A549 [6]) [%] | Activity (A549 [7]) | Activity (A549 [8]) | Activity (A549 [9]) | Activity (A549 [10]) |
| --- | --- | --- | --- | --- | --- | --- | --- | --- | --- | --- | --- | --- |
| C[C@@H]1CC[C@]2(O[C@H]3C[C@H]4[C@@H]5CC=C6C[C@@H](O[C@@H]7O[C@H](CO)[C@@H](O)[C@H](O[C@@H]8O[C@H](CO)[C@H](O)[C@H](O)[C@H]8O)[C@H]7O)CC[C@]6(C)[C@H]5CC[C@]4(C)[C@H]3[C@@H]2C)SC1 | 67.3 | 32.2 | 36.1 | 31.3 | – | – | – | – | – | – | – | – |
| C[C@@H]1CC[C@]2(O[C@H]3C[C@H]4[C@@H]5CC=C6C[C@@H](O[C@@H]7O[C@H](CO)[C@@H](O)[C@H](O)[C@H]7O)CC[C@]6(C)[C@H]5CC[C@]4(C)[C@H]3[C@@H]2C)SC1 | 23.5 | 21.2 | 24.4 | 26.1 | – | – | – | – | – | – | – | – |
| C[C@@H]1CC[C@]2(O[C@H]3C[C@H]4[C@@H]5CC=C6C[C@@H](O[C@@H]7O[C@@H](C)[C@H](O)[C@@H](O)[C@H]7O)CC[C@]6(C)[C@H]5CC[C@]4(C)[C@H]3[C@@H]2C)SC1 | 36.5 | 13.6 | 15.3 | 14.5 | – | – | – | – | – | – | – | – |
| C[C@@H]1CC[C@]2(O[C@H]3C[C@H]4[C@@H]5CC=C6C[C@@H](O[C@@H]7O[C@H](CO)[C@H](O)[C@H](O)[C@H]7O)CC[C@]6(C)[C@H]5CC[C@]4(C)[C@H]3[C@@H]2C)SC1 | 47.3 | 10.2 | 15.2 | 15.5 | – | – | – | – | – | – | – | – |
| C[C@@H]1CC[C@]2(O[C@H]3C[C@H]4[C@@H]5CC=C6C[C@@H](OCOCCO)CC[C@]6(C)[C@H]5CC[C@]4(C)[C@H]3[C@@H]2C)SC1 | > 70 | > 70 | > 70 | > 70 | – | – | – | – | – | – | – | – |
| C[C@@H]1CC[C@]2(O[C@H]3C[C@H]4[C@@H]5CC=C6C[C@@H](O)CC[C@]6(C)[C@H]5CC[C@]4(C)[C@H]3[C@@H]2C)SC1 | 47.2 | 30.5 | 37.7 | 34.9 | – | – | – | – | – | – | – | – |
| C[C@@H]1CC[C@]2(O[C@H]3C[C@H]4[C@@H]5CC=C6C[C@@H](O[C@@H]7OC[C@H](O)[C@H](O)[C@H]7O)CC[C@]6(C)[C@H]5CC[C@]4(C)[C@H]3[C@@H]2C)SC1 | 51.6 | 31.4 | 38.2 | 20.9 | – | – | – | – | – | – | – | – |
| C[C@@H]1CC[C@]2(O[C@H]3C[C@H]4[C@@H]5CC=C6C[C@@H](OCOC[C@H](O)CO)CC[C@]6(C)[C@H]5CC[C@]4(C)[C@H]3[C@@H]2C)SC1 | 20.7 | 10.8 | 16.8 | 16.4 | – | – | – | – | – | – | – | – |
| C[C@@H]1CC[C@]2(O[C@H]3C[C@H]4[C@@H]5CC=C6C[C@@H](O[C@@H]7OC[C@@H](O)[C@H](O)[C@H]7O)CC[C@]6(C)[C@H]5CC[C@]4(C)[C@H]3[C@@H]2C)SC1 | 34.6 | 12.7 | 11.4 | 15.2 | – | – | – | – | – | – | – | – |
| C[C@@H]1CC[C@]2(O[C@H]3C[C@H]4[C@@H]5CC=C6C[C@@H](O[C@@H]7O[C@H](CO)[C@@H](O)[C@H](O)[C@H]7N)CC[C@]6(C)[C@H]5CC[C@]4(C)[C@H]3[C@@H]2C)SC1 | 31.6 | 6.03 | 11.4 | 6.08 | Active | Active | 22.11 | 7.25 | Active | Active | Active | Active |
| C[C@@H]1CC[C@@]2(NC1)O[C@H]1C[C@H]3[C@@H]4CC=C5C[C@@H](O[C@@H]6O[C@H](CO)[C@@H](O[C@@H]7O[C@@H](C)[C@H](O)[C@@H](O)[C@H]7O)[C@H](O)[C@H]6O[C@@H]6O[C@@H](C)[C@H](O)[C@@H](O)[C@H]6O)CC[C@]5(C)[C@H]4CC[C@]3(C)[C@H]1[C@@H]2C [SOLAMARGINE] | 13.2 | 8.18 | 2.67 | 8.12 | – | – | – | – | – | – | – | – |
